In ChEMBL document CHEMBL3865819, “Myrsinane, Premyrsinane, and Cyclomyrsinane Diterpenes from Euphorbia falcata as Potassium Ion Channel Inhibitors with Selective G Protein-Activated Inwardly Rectifying Ion Channel (GIRK) Blocking Effects” (J Nat Prod, 2016) one finds inhibition and IC50 data, which are given here for six molecules.

Format in all cases: cell-based
Data set [1] addresses T1, hERG (KCNH2) (Homo sapiens, UniProt Q12809). The data set can be described thus: Inhibition of human ERG expressed in HEK293 cells assessed as decrease in channel current at 30 uM after 3 mins at -80 mV holding potential by automated patch-clamp electrophysiology assay. Conditions: HEK293 cells that express hERG. The method in brief:
(§1)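 HEK-293 cells stably transfected with hERG (Kv11.1), whole-cell automated planar patch clamp. External solution 4 mM KCl, pH 7.4; internal KCl/KF/EGTA, pH 7.2. Protocol: 100 ms −40 mV reference step, 3 s at 20 mV, then 1 s at −40 mV for the outward tail current. After control, 3, 10, 30 μM cumulative, ~3 min each; amitriptyline 10 μM reference, then wash-out; two or three cells; DMSO ≤0.3% final.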
Background: The patch-clamp technique gives a direct electrical read-out from membranes.

Data set [2] has as its target T2, Kir3.1/Kir3.4 (Homo sapiens) (UniProt P48549+P48544). Nature of the data set: Inhibition of GTPgammaS-induced activation of GIRK1/4 (unknown origin) expressed in HEK293 cells assessed as decrease in channel current at 1 uM after 2 mins at -40 mV holding potential by automated patch-clamp electrophysiology assay. The method in brief:
(§2)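 Whole-cell automated planar patch clamp on HEK-293 cells stably expressing GIRK1/4 (Kir3.1/3.4). Internal solution carries 0.9 mM GTPγS to activate channels; bath switched from 4 mM K+ to high-K+ (25 mM KCl) external, pH 7.4. Step to 60 mV, ramp to −140 mV, 100 ms at −140 mV, ~0.1 Hz; inward current read at −140 mV. After 3 min control, 1 then 10 μM for ~2 min each; K+-free solution baseline; two to three cells.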

Data set [3] has as its target T2, Kir3.1/Kir3.4 (Homo sapiens). Nature of the data set: Inhibition of GTPgammaS-induced activation of GIRK1/4 (unknown origin) expressed in HEK293 cells assessed as decrease in channel current at 10 uM after 2 mins at -40 mV holding potential by automated patch-clamp electrophysiology assay. The method in brief:
as §2

Data set [4] addresses T3, Kir3.1/Kir3.4 (Homo sapiens, UniProt P48544+P48549).
T3 sequence (P48549 whole entry): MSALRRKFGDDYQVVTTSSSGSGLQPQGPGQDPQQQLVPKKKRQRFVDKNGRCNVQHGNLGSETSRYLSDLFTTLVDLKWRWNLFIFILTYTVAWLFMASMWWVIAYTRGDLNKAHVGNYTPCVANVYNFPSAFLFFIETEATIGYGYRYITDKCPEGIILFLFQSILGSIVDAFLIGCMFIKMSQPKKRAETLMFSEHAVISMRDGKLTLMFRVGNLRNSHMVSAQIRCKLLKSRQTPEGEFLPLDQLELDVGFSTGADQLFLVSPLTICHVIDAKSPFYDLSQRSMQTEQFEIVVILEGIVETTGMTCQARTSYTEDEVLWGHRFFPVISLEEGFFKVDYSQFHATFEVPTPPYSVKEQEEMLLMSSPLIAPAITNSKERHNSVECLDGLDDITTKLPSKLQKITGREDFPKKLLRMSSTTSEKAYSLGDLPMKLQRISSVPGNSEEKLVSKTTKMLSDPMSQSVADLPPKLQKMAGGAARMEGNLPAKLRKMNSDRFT
T3 sequence (P48544 whole entry): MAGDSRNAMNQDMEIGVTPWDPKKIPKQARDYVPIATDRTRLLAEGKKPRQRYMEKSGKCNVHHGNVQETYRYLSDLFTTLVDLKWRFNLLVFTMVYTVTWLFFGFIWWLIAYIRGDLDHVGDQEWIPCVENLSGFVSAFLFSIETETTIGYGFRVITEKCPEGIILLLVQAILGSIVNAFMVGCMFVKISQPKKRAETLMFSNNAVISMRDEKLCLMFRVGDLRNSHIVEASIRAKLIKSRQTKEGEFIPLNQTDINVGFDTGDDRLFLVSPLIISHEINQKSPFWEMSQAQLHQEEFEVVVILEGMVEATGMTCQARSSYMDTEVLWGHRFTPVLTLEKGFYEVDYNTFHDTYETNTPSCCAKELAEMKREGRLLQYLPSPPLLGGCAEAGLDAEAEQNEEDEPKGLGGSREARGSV
Nature of the data set: Inhibition of GTPgammaS-induced activation of GIRK1/4 (unknown origin) expressed in HEK293 cells assessed as decrease in channel current after 2 mins at -40 mV holding potential by automated patch-clamp electrophysiology assay. The method in brief: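 HEK-293 cells stably expressing Kir3.1/3.4, grown in MEM with 10% FBS and zeocin, trypsinised and resuspended serum-free. Whole-cell automated planar patch clamp. Internal solution contained 0.9 mM GTPγS. Recordings began in normal external solution (4 mM K+), then switched to high-K+ external solution (25 mM KCl, pH 7.4). Each cycle: step to 60 mV for 100 ms, 500 ms ramp to −140 mV, hold at −140 mV for 100 ms, about 0.1 Hz. Inward current taken from the −140 mV segment. After a 3 min control period, compound was added in rising concentrations, about 2 min each: 1 and 10 μM for screening on 2–3 cells, or 1, 3, 10 and 30 μM on at least 5 cells for IC50. Final DMSO was 0.3% or less. Current in K+-free solution served as baseline. 1 μM propafenone was the reference.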

For data set [5], the target named is T1, hERG (KCNH2). The data set can be described thus: Inhibition of human ERG expressed in HEK293 cells assessed as decrease in channel current at 3 uM after 3 mins at -80 mV holding potential by automated patch-clamp electrophysiology assay. Conditions: HEK293 cells that express hERG. The method in brief: as §1
Data set [6] deals with T1, hERG (KCNH2). Nature of the data set: Inhibition of human ERG expressed in HEK293 cells assessed as decrease in channel current at 10 uM after 3 mins at -80 mV holding potential by automated patch-clamp electrophysiology assay. Conditions: HEK293 cells that express hERG. The method in brief:
as §1

Each structure is given as a SMILES string.

T1 sequence (Q12809 whole entry): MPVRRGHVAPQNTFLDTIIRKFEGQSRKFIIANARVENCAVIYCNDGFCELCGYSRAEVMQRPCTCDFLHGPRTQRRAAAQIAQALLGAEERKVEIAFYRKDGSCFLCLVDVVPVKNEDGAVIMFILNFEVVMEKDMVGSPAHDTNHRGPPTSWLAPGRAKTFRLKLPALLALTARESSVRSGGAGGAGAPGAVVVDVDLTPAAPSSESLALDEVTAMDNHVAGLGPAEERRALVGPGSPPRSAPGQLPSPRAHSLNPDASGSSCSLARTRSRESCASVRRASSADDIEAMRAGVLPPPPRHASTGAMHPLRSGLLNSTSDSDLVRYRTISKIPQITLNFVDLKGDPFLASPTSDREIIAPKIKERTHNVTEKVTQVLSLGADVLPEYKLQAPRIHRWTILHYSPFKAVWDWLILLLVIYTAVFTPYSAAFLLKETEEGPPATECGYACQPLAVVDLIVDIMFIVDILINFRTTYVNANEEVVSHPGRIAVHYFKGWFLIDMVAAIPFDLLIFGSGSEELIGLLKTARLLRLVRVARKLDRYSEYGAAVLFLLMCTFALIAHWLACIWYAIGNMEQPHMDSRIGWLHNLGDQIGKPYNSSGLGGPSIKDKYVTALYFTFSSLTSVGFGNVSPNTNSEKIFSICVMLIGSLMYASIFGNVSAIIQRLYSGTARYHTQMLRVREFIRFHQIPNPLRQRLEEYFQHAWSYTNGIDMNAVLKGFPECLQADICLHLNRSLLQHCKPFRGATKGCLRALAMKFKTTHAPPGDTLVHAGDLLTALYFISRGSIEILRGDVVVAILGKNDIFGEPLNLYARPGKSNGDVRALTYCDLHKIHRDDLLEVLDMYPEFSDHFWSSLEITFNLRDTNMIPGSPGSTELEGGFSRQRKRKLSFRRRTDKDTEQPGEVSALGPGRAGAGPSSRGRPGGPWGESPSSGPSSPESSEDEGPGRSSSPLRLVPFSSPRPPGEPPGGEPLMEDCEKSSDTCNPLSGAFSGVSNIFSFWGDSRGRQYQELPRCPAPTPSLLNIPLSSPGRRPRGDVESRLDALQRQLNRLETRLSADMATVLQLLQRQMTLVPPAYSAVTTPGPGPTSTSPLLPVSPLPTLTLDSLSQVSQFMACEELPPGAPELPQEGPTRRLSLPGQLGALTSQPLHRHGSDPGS

Consider `CCC(=O)O[C@@H]1[C@@H]2[C@@H](OC(C)=O)[C@@]34CO[C@@](C)([C@H](OC(C)=O)[C@@]2(OC(C)=O)C[C@@H]1C)[C@@H]3[C@@H](C(C)(C)OC(C)=O)C=CC4=O`, for which the inhibition at 0.05 h, 30 µM in data set [1] came out at 18%. Further, the inhibition in data set [2] is 24%; in data set [3] it was 62%. The IC50 in data set [4] was 6.7 µM. Besides, in data set [5], the inhibition at 0.05 h, 3 µM amounted to 5%. In addition, in data set [6], the inhibition at 0.05 h, 10 µM stood at 13%.
Consider `CCC(C)C(=O)O[C@H]1C(=O)[C@@]23CO[C@@](C)([C@H](OC(C)=O)[C@@]4(OC(C)=O)C[C@H](C)[C@H](OC(=O)c5cccnc5)[C@@H]4[C@H]2OC(C)=O)[C@@H]3[C@@H]2[C@H]1C[C@]2(C)OC(C)=O` (stereo not given in full), for which, in data set [1], the inhibition at 0.05 h, 30 µM is 25%. The inhibition in data set [2] was 31%; in data set [3], 72%. Further, in data set [4], the IC50 worked out at 4.9 µM. In addition, in data set [5], the inhibition at 0.05 h, 3 µM stood at 4%. In data set [6], the inhibition at 0.05 h, 10 µM is 14%.
In the case of `CC(=O)O[C@@H]1[C@H]2[C@@H](OC(=O)C(C)C)[C@@H](C)C[C@]2(OC(C)=O)[C@@H](OC(C)=O)[C@]2(C)OC[C@]13C(=O)C=C[C@H](C(C)(C)OC(C)=O)[C@@H]23` [EUPHORBIAPROLIFERIN C], the inhibition at 0.05 h, 30 µM in data set [1] came to 16%. The inhibition is 34% in data set [2] and 69% in data set [3]. Also, the half-inhibitory concentration (IC50) in data set [4] is 4.7 µM. Further, the inhibition at 0.05 h, 3 µM in data set [5] was 0%. In addition, the inhibition at 0.05 h, 10 µM in data set [6] is 4%.
For the molecule `CC(=O)O[C@@H]1[C@H]2[C@@H](OC(=O)c3ccccc3)[C@@H](C)C[C@]2(OC(C)=O)[C@@H](OC(C)=O)[C@]2(C)OC[C@]13C(=O)C=C[C@H](C(C)(C)OC(C)=O)[C@@H]23`, in data set [1], the inhibition at 0.05 h, 30 µM was 39%. The inhibition in data set [2] stood at 43%; in data set [3], 83%. Besides, the IC50 in data set [4] amounted to 2.5 µM. The inhibition at 0.05 h, 3 µM in data set [5] amounted to 9%. In data set [6], the inhibition at 0.05 h, 10 µM came out at 20%.
Regarding `CC(=O)O[C@@H]1[C@H]2[C@@H](OC(=O)C(C)C)[C@@H](C)C[C@]2(OC(C)=O)[C@@H](OC(C)=O)[C@]2(C)OC[C@]13C(=O)[C@H](OC(C)=O)[C@@H]1C[C@](C)(OC(C)=O)[C@@H]1[C@@H]23`, the inhibition at 0.05 h, 30 µM in data set [1] turned out to be 23%. The inhibition in data set [2] came out at 28%; in data set [3] it was 61%. Further, the IC50 in data set [4] stood at 9.7 µM. Besides, the inhibition at 0.05 h, 3 µM in data set [5] came to 8%. The inhibition at 0.05 h, 10 µM in data set [6] amounted to 16%.
As for `CCC(=O)O[C@@H]1[C@@H]2[C@@H](OC(=O)c3ccccc3)[C@@]3(COC(=O)C(C)C)[C@H]4[C@H](C=C[C@H]3OC(C)=O)C(C)(C)O[C@]4(C)C(=O)[C@@]2(OC(C)=O)C[C@@H]1C`, the inhibition at 0.05 h, 30 µM in data set [1] was determined as 40%. Besides, the inhibition in data set [2] came out at 21%; in data set [3], 47%. In addition, the inhibition at 0.05 h, 3 µM in data set [5] was 11%. Also, the inhibition at 0.05 h, 10 µM in data set [6] came to 24%.

One may read the inhibition as the change of the read-out against control, counted positive when it falls. Usually IC50 stands for the concentration at which inhibition is half-maximal.
